The series can be described thus: Toxicity liver stage against HepG2, at 10uM. It is filed as cell-based. Details: test concentration 10 uM, cell line HepG2-A16-CD81EGFP. Conditions: human, HepG2-A16-CD81EGFP cells; read-out: INHIBITION
A digest of the protocol: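 Uninfected HepG2-A16-CD81EGFP cells, 3 × 10^3 per well, 1536-well, plated on prespotted compound at 10 μM final, parasite-free screening media added to match infected plates; puromycin 10 μM positive, DMSO 0.5% negative; run in parallel with 48 h PbLuc assay at 37 °C, 5% CO2; viability by CellTiter-Glo luminescence, normalized to controls.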
Turning to `Cc1ccccc1-c1noc(CN2CCC(N3CCNC3=O)CC2)n1`, the cytotoxicity at 10 µM is 11.6%.

As for `c1coc(CN2CC[C@@H]3O[C@@H](COCc4ccncc4)CC[C@@H]32)c1`, the cytotoxicity at 10 µM was -155%. On to `O=C1CCCN1CCCC(=O)N1CCCCC1c1ccc(F)cc1` (configuration not stated), for which the cytotoxicity at 10 µM was -43.2%.

For the molecule `CN(Cc1ccc2c(c1)OCO2)C(=O)c1ccc(C2CCCO2)s1` (configuration not stated), the cytotoxicity at 10 µM is 5.6%. As for `O=C(NC1CC1)NC(c1cc(F)ccc1F)C1CC1` (configuration not stated), the cytotoxicity at 10 µM is -12.8%. In the case of `Cc1nccc(N[C@H]2CN(CCS(C)(=O)=O)C[C@@H]2C2CC2)n1` it was 0.34%; in that of `CC1c2ncc(COCC3CC3)n2CCN1C(=O)c1ccn(C)n1` (configuration not stated), 0.993%. Regarding `c1ccc(Cc2nc(C3CC3)nn2-c2ccc3c(c2)OCCO3)nc1`, the cytotoxicity at 10 µM stood at 2.6%. In the case of `Cc1cc(C(=O)N2CCCN(Cc3nccn3C)CC2)no1` it was 0.47%. In the case of `CS(=O)(=O)NCc1cc2n(n1)CCCN(Cc1nc3ccccc3[nH]1)C2` it was -4.55%; in that of `OC(CNCCn1cccn1)COc1ccc(F)cc1` (configuration not stated), -16.6%. The figure for `Cn1ncc(N2CCOC(CCNC(=O)NC(C)(C)C)C2)cc1=O` (configuration not stated) is 22.6%; for `Cc1ccc(CC(=O)N2CCN(C(C)c3ccccc3F)CC2)cn1` (configuration not stated) it is -9.75%. Turning to `CN(C)c1ccc(CC2COCCN(Cc3nccn3C)C2)nn1` (configuration not stated), the cytotoxicity at 10 µM was -10.2%. Regarding `O=C(c1cccc(Cl)c1)N1CC[C@H]2[C@H]1CCN2CC1CCOCC1`, the cytotoxicity at 10 µM was -0.696%.

`Cc1nc(Nc2nccs2)cc(C2CCCN2)n1` (configuration not stated): the cytotoxicity at 10 µM came out at 63%.

Consider `O[C@@H]1CCN(CC2CC2)[C@H]1Cc1ccccc1`, for which the cytotoxicity at 10 µM amounted to 3.57%. In the case of `CCN(CC)C(=O)C(c1ccccc1)N1CCn2c(C)nnc2C1` (configuration not stated) it was 5.57%; in that of `F[C@@H]1CN(Cc2ccccc2)C[C@@H]1OCc1nc2cnccc2[nH]1`, -0.966%; in that of `Cc1cc(C)n2ncc(CN3C[C@@H](O)[C@H](Oc4ccccc4)C3)c2n1`, -33%. Regarding `COCCC(=O)N1CCCC(c2nc(O)cc(-c3ccncc3)n2)C1` (configuration not stated), the cytotoxicity at 10 µM was -24.9%.

Regarding `CC(C)n1ccc2c(NC(=O)c3n[nH]c4c3CCC4)cccc21`, the cytotoxicity at 10 µM turned out to be 7.64%. Consider `Cc1cnc(-c2nc(NC3CC3)ncc2-c2cc(C)no2)cn1`, for which the cytotoxicity at 10 µM was -21.3%.

As for `CC(C(=O)N1CCC(Nc2cccnn2)CC1)n1cccn1` (configuration not stated), the cytotoxicity at 10 µM was -9.17%. In the case of `Cc1cccc(C2CCCN(C(=O)C3CCN(CC(N)=O)CC3)C2)c1` (configuration not stated) it was -7.18%. In the case of `CC(C)CNC(=O)C1(Cc2ccccc2-c2ccccc2)CCNC1` (configuration not stated) it was -17.8%. The figure for `CCC1=N[C@@]2(CC[C@@H]3CN(C(=O)Nc4ccccc4)C[C@@H]32)C(=O)N1C` is 16.8%.

Consider `C=C(C)CN1CCN(Cc2cnc(-c3ccccc3C)nc2)CC1`, for which the cytotoxicity at 10 µM is -33.6%. The figure for `CCOC(C)c1noc(CN2CCNCC2)n1` (configuration not stated) is 1.03%. The figure for `CCS(=O)(=O)Nc1cnn(Cc2cccc(F)c2)c1` is -1%; for `CC(=O)Nc1ccc(CNCc2ccc(CS(C)(=O)=O)cc2)cc1` it is 4.67%; for `CO[C@H]1COC[C@@H]1NC(=O)C1(Oc2ccc(Cl)cc2)CCNCC1` it is -1.91%.

In the case of `C=Cc1ccc(C(=O)N2CCCC(Nc3ccc(F)c(F)c3)C2)cc1` (configuration not stated), the cytotoxicity at 10 µM was -9.03%. In the case of `CO[C@H]1CCN(Cc2nccs2)C[C@@H]1Cc1ccccc1` it was -71.9%.

Turning to `O=C(C1CCOC1)N1Cc2ccccc2OC2(CCOCC2)C1` (configuration not stated), the cytotoxicity at 10 µM was 1.32%. The figure for `CCS(=O)(=O)c1ccc2c(c1)N1CCS(=O)(=O)N=C1O2` is 10.3%; for `CN(CCCNC(=O)Nc1ccc(C#N)cc1)CC(F)(F)F` it is -3%. `CCc1nc(CN2CCCN(CC(O)c3ccccc3)CC2)no1` (configuration not stated): the cytotoxicity at 10 µM is -14%.

For `CCNC(=O)C1CCN(Cc2ccccc2OCC(F)(F)F)CC1`, the cytotoxicity at 10 µM is -3.03%.

For `CC(=O)N1CCCC2(CN(Cc3ccncc3)CCO2)C1` (configuration not stated), the cytotoxicity at 10 µM stood at 7.22%. The figure for `CNc1nc(C(=O)N2CCCC(CO)(CCCOC)C2)cs1` (configuration not stated) is 7.43%. In the case of `Cc1nc(CN2CCN(CC(=O)Nc3c(C)cccc3C)CC2)no1` it was -3.1%. In the case of `CC(Oc1ccccc1C(F)(F)F)C(=O)NCC(N)=O` (configuration not stated) it was -8.38%; in that of `N#Cc1cc(F)c(NCCc2ccc(S(N)(=O)=O)cc2)c(F)c1`, -53.9%; in that of `N#Cc1ccnc(N2CCN(CC(O)c3ccccc3Cl)CC2)c1` (configuration not stated), 1.7%. In the case of `CCOc1ccc(S(=O)(=O)NCc2cccnc2N(C)C)cc1`, the cytotoxicity at 10 µM amounted to 34.7%.

As to `CCC(CO)N(Cc1ccccn1)C(=O)c1ccc(CSC)o1` (configuration not stated), the cytotoxicity at 10 µM is -5.06%. In the case of `CN1CCCC2(CCN(S(=O)(=O)c3c(Cl)nc4sccn34)C2)C1=O` (configuration not stated) it was 12.4%; in that of `CC(C(=O)N1CCN(CCOc2ccccc2)CC1)n1cc(Cl)cn1` (configuration not stated), 10.4%; in that of `N#Cc1ncn(CCC(=O)Nc2ccc(F)c(F)c2)n1`, -147%. In the case of `c1ccc2ncc(CC3CCNC3)cc2c1` (configuration not stated) it was -1.67%; in that of `N#CC1(NC(=O)c2c(F)ccc(OC(F)F)c2F)CCOCC1`, -8.29%. In the case of `CC(=O)N(CCc1ccccc1)CC(=O)NC1(C#N)CC1` it was 1.09%; in that of `CC(C)(C)c1nnc(CN2CCN(C(=O)N3CCCCC3)CC2)o1`, 2.44%; in that of `COc1ccc(CNC(=O)CCc2c(C)noc2C)cc1F`, -6.87%. Take `CCN1CCCC(C)(C(=O)NCc2nnnn2-c2ccccc2)C1` (configuration not stated): the cytotoxicity at 10 µM was -17.7%. With `CN(C)C(=O)CN1CCN(C(=O)C2CSc3ccccc3O2)CC1` (configuration not stated), the cytotoxicity at 10 µM was determined as 1.84%. In the case of `CC(=O)N1CCC(c2ccnc(Nc3cncnc3)n2)CC1`, the cytotoxicity at 10 µM was -33.2%.

For `CC(=O)N1CCC(C(=O)NC2CC(C)(C)Oc3cc(C)ccc32)CC1` (configuration not stated), the cytotoxicity at 10 µM is -5.41%. Take `NS(=O)(=O)c1ccc(C(=O)N2CCCC2c2ccccc2)o1` (configuration not stated): the cytotoxicity at 10 µM is -6.48%. In the case of `O=C(c1cc(Br)ccc1-n1cnnn1)N1CCCC1`, the cytotoxicity at 10 µM was -9.24%.

`Cn1c2ccccc2c2ncn(CCN3CCOCC3)c(=O)c21`: the cytotoxicity at 10 µM amounted to 15.7%. In the case of `O=C(NC1CC1)c1nnn(-c2cccc(C(F)(F)F)c2)c1C1CC1` it was 4.01%.

For `CCSc1nnc(CCNC(=O)OC(C)(C)C)o1`, the cytotoxicity at 10 µM is -25.9%. As for `Cc1nc(CNCC(C)c2nc3ccccc3o2)cs1` (configuration not stated), the cytotoxicity at 10 µM turned out to be 14.5%. In the case of `CC(C)(C)c1n[nH]c(C2CN(C(=O)CCC3CC3)CCO2)n1` (configuration not stated) it was -12.7%; in that of `C[C@@H]1C[C@@H]2CCN(Cc3nccs3)C[C@H]2O1`, -3.15%; in that of `Cn1cccc1C1CCCCCN1C(=O)c1ccc(NC2CC2)nc1` (configuration not stated), -9.24%. In the case of `CCN(CC)S(=O)(=O)N1CCCC1c1nnc2n1CCCCC2` (configuration not stated) it was -6.83%. The figure for `CNc1nc(CNC(=O)Nc2cccc(-c3nnco3)c2)cs1` is -5.26%; for `Cc1ccc(NCC2(O)CCNCC2)cc1C` it is 2.27%; for `c1cnc(N2CCCC3(CCN(Cc4ccncc4)C3)C2)nc1` (configuration not stated) it is 0.436%.

As to `COc1ccc2c(c1)NC(C1CCNCC1)NS2(=O)=O` (configuration not stated), the cytotoxicity at 10 µM is -2.86%.

Turning to `CCC1CN(CC(=O)N2CCN(C(C)=O)CC2)CCN1CCOC` (configuration not stated), the cytotoxicity at 10 µM was -7.58%. The figure for `CCCn1ncnc1C(C)NC(=O)CC1CCN(C(C)C)CC1` (configuration not stated) is -150%; for `CS(=O)(=O)CCOCCNc1ccc(C(F)(F)F)cc1C#N` it is 2.31%; for `COCCN1CCC(CNC(=O)C2(c3ccccc3)CCC2)C1` (configuration not stated) it is -5.36%. The figure for `CN(CCN(C)S(=O)(=O)CC1CCOCC1)c1ccccc1` is -9.65%. In the case of `CNC(=O)c1ccc(OC2CCN(S(C)(=O)=O)CC2)c(Cl)c1`, the cytotoxicity at 10 µM stood at 1.49%. As to `Cc1cc(NC(=O)NCC(c2ccsc2)N(C)C)n(C)n1` (configuration not stated), the cytotoxicity at 10 µM is -5.33%.

As for `Fc1cccc(N2CCCC3(CN(Cc4ccco4)CCO3)C2)c1` (configuration not stated), the cytotoxicity at 10 µM is -63.5%. On to `CN(C)C(=O)N1CCC2(CC1)CN(Cc1ccccn1)C(=O)CO2`, for which the cytotoxicity at 10 µM worked out at 2.99%. The figure for `COc1ccc(CC(=O)N2C[C@@H]3COC[C@]3(CN(C)C)C2)cc1` is -3.01%.

As for `OC[C@@H]1CCCN1c1ccc(-c2nc(CCc3ccccc3)no2)cn1`, the cytotoxicity at 10 µM was -0.134%. In the case of `CCOC(=O)N[C@H]1C[C@@H](C(=O)NCCc2cccc(Cl)c2)N(C)C1` it was -3.79%; in that of `O=C(NCC1(Sc2ccccc2)CC1)c1c[nH]nn1`, -17.9%; in that of `CNS(=O)(=O)c1ccc(CNC(=O)NCC2CCCO2)cc1` (configuration not stated), 7.12%. In the case of `CCOCCC(=O)Nc1cc(C)cnc1OC` it was 18.9%; in that of `CCS(=O)(=O)c1nccn1-c1cccc(F)c1`, 3.12%; in that of `O=C(C1CCOC1)N1CCC(Cn2cc(-c3ccsc3)nn2)CC1` (configuration not stated), -0.039%. In the case of `CC(C)[C@]1(O)CN(C(=O)COCC(N)=O)C[C@H]1C`, the cytotoxicity at 10 µM is 7.37%.

`CC1CN(Cc2ccccc2Cn2cccn2)CCN1C` (configuration not stated): the cytotoxicity at 10 µM was -132%. Turning to `COC1CCCOC12CCN(C(=O)c1ccc3[nH]nnc3c1)CC2` (configuration not stated), the cytotoxicity at 10 µM was -3.97%. The figure for `Cc1cnn(CC2CCCN2Cc2nnc(C3CC3)o2)c1` (configuration not stated) is -21.7%; for `CCc1oc(C(=O)N[C@@H]2c3ccccc3C[C@@H]2O)cc1C` it is 0.243%. For `COc1ccc(N2CCN(C(=O)COc3nccc(C)n3)CC2)cc1`, the cytotoxicity at 10 µM was -6.16%. As for `CNC(=O)c1cccc(CNC2CCCSc3ccccc32)c1` (configuration not stated), the cytotoxicity at 10 µM was -2.64%.

Source of the values: ChEMBL document CHEMBL4513216, “Probing the Open Global Health Chemical Diversity Library for Multistage-Active Starting Points for Next-Generation Antimalarials” (ACS Infect Dis, 2020).
